Data set [1] addresses Histone-lysine N-methyltransferase EZH2 (Homo sapiens, UniProt Q15910). Briefly: Inhibition of EZH2 in human KARPAS422 cells assessed as reduction in H3K27me3 level after 72 hrs by ELISA. On the technique in general: An ELISA detects its analyte on a solid surface through an enzyme-linked reagent.
For data set [2], the target named is Histone-lysine N-methyltransferase EZH2 (Homo sapiens, UniProt Q15910, Y641N). Description: Inhibition of EZH2 Y641N mutant (unknown origin) using oligonucleosomes as substrate after 60 mins in presence of [3H]SAM by scintillation counting analysis.
Sequence of Histone-lysine N-methyltransferase EZH2 (Homo sapiens, UniProt Q15910, Y641N) (Q15910 whole entry Y641N): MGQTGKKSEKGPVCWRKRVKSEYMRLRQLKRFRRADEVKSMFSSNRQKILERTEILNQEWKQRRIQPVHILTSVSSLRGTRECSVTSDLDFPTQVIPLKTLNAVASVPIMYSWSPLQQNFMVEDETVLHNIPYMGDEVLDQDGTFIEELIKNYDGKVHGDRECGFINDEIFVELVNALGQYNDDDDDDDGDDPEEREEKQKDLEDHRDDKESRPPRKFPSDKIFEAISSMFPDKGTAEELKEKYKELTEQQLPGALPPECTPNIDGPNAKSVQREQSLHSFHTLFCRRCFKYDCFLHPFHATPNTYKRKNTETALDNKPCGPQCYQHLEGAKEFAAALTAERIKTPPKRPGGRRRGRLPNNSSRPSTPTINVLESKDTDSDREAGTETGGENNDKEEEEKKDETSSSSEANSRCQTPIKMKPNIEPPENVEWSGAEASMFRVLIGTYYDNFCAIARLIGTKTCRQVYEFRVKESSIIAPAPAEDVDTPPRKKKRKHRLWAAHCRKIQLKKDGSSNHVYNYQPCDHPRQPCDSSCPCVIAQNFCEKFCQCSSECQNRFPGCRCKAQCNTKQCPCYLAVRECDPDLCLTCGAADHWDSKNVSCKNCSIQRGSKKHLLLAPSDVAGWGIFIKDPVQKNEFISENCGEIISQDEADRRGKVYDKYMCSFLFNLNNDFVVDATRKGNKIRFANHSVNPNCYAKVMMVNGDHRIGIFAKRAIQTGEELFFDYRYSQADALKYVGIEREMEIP
In another data set the test system is KARPAS-422. Briefly: Antiproliferative activity against human KARPAS422 cells after 72 hrs by resazurin assay. In kind it is functional, cell-based. In general terms: Alamar Blue is a resazurin reagent that responds to reducing activity.
Another data set has as its system Liver. Description: (§1) Intrinsic clearance in human liver microsomes assessed per mg protein at 1 uM preincubated for 10 mins followed by NADPH addition measured after 45 mins by LC-MS/MS analysis. Particulars: microsomes, 0.75 h, 1 µM. In kind it is ADME, microsome. A digest of the protocol: (§2)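 Test compound (1 μM) with pooled liver microsomes (0.8 mg/mL protein) in 100 mM potassium phosphate pH 7.4, 10 min preincubation, started with 2 mM NADPH, 45 min at 37 °C, in triplicate. Samples quenched with cold methanol containing buspirone internal standard, analysed by LC−MS/MS. CLint derived from t1/2 of parent loss (log-linear slope).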
Background: Liver microsomes are vesicles of endoplasmic reticulum, rich in cytochrome P450 enzymes.

A short description of data set [3]: Kinetic solubility of the compound. In kind it is physicochemical. Particulars: for solubility kinetic: read-out: Kinetic_solubility.
Data set [4] can be described thus: Passive permeability in MDCK cells at 2 uM after 90 mins by LC-MS/MS analysis. In kind it is ADME, cell-based, Canis lupus familiaris. Conditions: dog; for Papp at […], 2 µM: MDCK, read-out: permeability. A digest of the protocol:
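Low-efflux MDCK cells (MDCK-LE) on 96-well inserts, used on day 4. Monodirectional transport of 2 μM drug in transport buffer with 0.1% DMSO at 37 °C. Donor and receiver sampled at 0 and 90 min for LC−MS/MS. Donor pH 6.5 and 7.4, receiver pH 7.4.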

The nature of data set [5]: Lipophilicity, log D of the compound at pH 7.4. Particulars: buffer.
A short description of data set [6]: as §1. Conditions: liver microsomes, read-out: CLH. In kind it is ADME, microsome. A digest of the protocol:
as §2

Data set [7] can be described thus: Thermodynamic solubility in water at 25 degC using crystalline form. In kind it is physicochemical. Particulars: read-out: Therm_solubility.
Data set [8] is described as follows: Clearance in human hepatocytes assessed per million cells. In kind it is ADME, cell-based, Hepatocyte. Particulars: read-out: CLH.

SMILES strings stand for the structures. ≈ marks a conversion by molar mass, not a printed value.

Sequence of Histone-lysine N-methyltransferase EZH2 (Homo sapiens, UniProt Q15910) (Q15910 whole entry): as the sequence (Q15910 whole entry Y641N) above, with N641Y counted along it

In the case of `CCC(O)c1cc(Cl)c2c(c1Cl)C(=O)N(Cc1c(C)cc(C)[nH]c1=O)CC2` (single isomer, unassigned; (+)), the IC50 (commonly the concentration that inhibits the measured activity by half) in [1] was 1050 nM; with KARPAS-422 (karpas-422) it was 714 nM. In addition, in [2], the Ki (as a rule, the dissociation constant of the complex between target and ligand, obtained from inhibition or displacement) is 130 nM. In the data set on Liver, this compound showed a microsomal CLint of 18 µL/min/mg. Besides, the Kinetic_solubility in data set [3] worked out at 59 µM. The Papp at […], 2 µM in [4] is 15 ×10⁻⁶ cm/s. Also, in data set [5] (pH 7.4, logD), the logD (in general, lipophilicity at a set pH, counting ionised and neutral species) stood at 3.1.
For `COC(c1cc(Cl)c2c(c1Cl)C(=O)N(Cc1c(C)cc(C)[nH]c1=O)CC2)C1CCOC1` (single isomer, unassigned; (+)-10a), the IC50 in data set [1] came out at 7 nM; with KARPAS-422 (karpas-422), 25 nM. For the same compound, in data set [2], the Ki was 0.6 nM. Further, the microsomal CLint with Liver was 108 µL/min/mg. For the same compound, in [3], the Kinetic_solubility turned out to be 436 µM. In data set [4], the Papp at […], 2 µM is 17.1 ×10⁻⁶ cm/s. In [5] (pH 7.4, logD), this compound returned a logD of 3.
For the compound `COC(c1cc(Cl)c2c(c1Cl)C(=O)N(Cc1c(C)cc(C)[nH]c1=O)CC2)C1CCN(C(=O)CO)CC1` (stereo in doubt; (+)-16a), the IC50 stood at 13 nM in [1] and 21 nM in the data set with KARPAS-422 (karpas-422). In addition, the Ki in data set [2] is 0.25 nM. In the data set on Liver, the microsomal CLint turned out to be 42 µL/min/mg. Also, the solubility kinetic in [3] is 508 µM (≈ 273 µg/mL). The Papp at […], 2 µM in [4] stood at 7.3 ×10⁻⁶ cm/s. Further, in data set [5] (pH 7.4, logD), the logD was found to be 2.2.
On to `Cc1cc(C)c(CN2CCc3c(Cl)cc(C(CO)C4CCOC4)c(Cl)c3C2=O)c(=O)[nH]1` (stereo in doubt; (-)-6b), for which the values for the IC50 (in data set [1]; with KARPAS-422 (karpas-422)) were 15 nM and 17 nM, respectively. For the same compound, the Ki in data set [2] came out at 0.38 nM. Moreover, the microsomal CLint in the data set on Liver is 25.9 µL/min/mg. In data set [3], this compound registered a Kinetic_solubility of 508 µM. Also, the Papp at […], 2 µM in data set [4] turned out to be 2.5 ×10⁻⁶ cm/s. Besides, the logD in data set [5] (pH 7.4, logD) turned out to be 2.1.
As for `Cc1cc(C)c(CN2CCc3c(Cl)cc([C@H](C)CO)c(Cl)c3C2=O)c(=O)[nH]1`, the IC50 came out at 129 nM in [1] and 186 nM in the data set on KARPAS-422 (Homo sapiens, KARPAS-422, 72 h). Further, the Ki in [2] came to 17 nM. The microsomal CLint at 1 µM in data set [6] was determined as 15.8 µL/min/mg. The solubility kinetic in data set [3] was determined as 131 µM (≈ 53.6 µg/mL). Moreover, the solubility thermodynamic in data set [7] worked out at 34 µg/mL (≈ 83.1 µM). The Papp at […], 2 µM in data set [4] is 12.4 ×10⁻⁶ cm/s. Also, the logD in data set [5] (pH 7.4, logD) was 2.6.
For the compound `COc1cc(C)[nH]c(=O)c1CN1CCc2c(Cl)cc(C(OC)C3(C)COC3)c(Cl)c2C1=O` (single isomer, unassigned; (+)), the IC50 in data set [1] worked out at 8 nM; in the data set with KARPAS-422 (karpas-422), 9 nM. The Ki in [2] was 0.7 nM. In the data set with Liver, this compound registered a microsomal CLint of 207 µL/min/mg. Besides, the solubility kinetic in data set [3] turned out to be 486 µM (≈ 234 µg/mL). In addition, the Papp at […], 2 µM in data set [4] amounted to 5.7 ×10⁻⁶ cm/s. The same compound yielded a logD in [5] (pH 7.4, logD) of 2.3.
For the compound `COC(c1cc(Cl)c2c(c1Cl)C(=O)N(Cc1c(C)cc(C)[nH]c1=O)CC2)C1CCOCC1` (single isomer, unassigned; (+)), the IC50 stood at 9 nM in [1] and 19 nM with KARPAS-422 (karpas-422). Also, the Ki in data set [2] came to 0.1 nM. In the data set on Liver, the microsomal CLint was determined as 129 µL/min/mg. Besides, in data set [3], the solubility kinetic amounted to 57.5 µM (≈ 27.6 µg/mL). In [4], the Papp at […], 2 µM amounted to 13.3 ×10⁻⁶ cm/s. For the same compound, the pH-dependent lipophilicity (logD) in data set [5] (pH 7.4, logD) was 3.4.
Regarding `CCOC(c1cc(Cl)c2c(c1Cl)C(=O)N(Cc1c(C)cc(C)[nH]c1=O)CC2)C1CS(=O)(=O)C1` (single isomer, unassigned), the IC50 in [1] was 6080 nM; in the data set on KARPAS-422 (karpas-422) it was 5560 nM. The inhibition constant (Ki) in data set [2] turned out to be 460 nM. The microsomal CLint in the data set with Liver was 45.7 µL/min/mg. The compound also returned a Kinetic_solubility in data set [3] of 446 µM. Besides, the permeability in data set [4] (mdck, […], 2 µM) was found to be 7.7 ×10⁻⁶ cm/s. In addition, in [5] (pH 7.4), the logD stood at 2.3.
On to `CCOC(c1cc(Cl)c2c(c1Cl)C(=O)N(Cc1c(C)cc(C)[nH]c1=O)CC2)C1CS(=O)(=O)C1` (single isomer, unassigned; (+)), for which the IC50 turned out to be 62 nM in data set [1] and 34 nM in the data set on KARPAS-422 (karpas-422). Besides, the Ki in [2] was determined as 2.9 nM. In the data set with Liver, the microsomal CLint was 124 µL/min/mg. Also, the solubility kinetic in [3] is 453 µM (≈ 233 µg/mL). For the same compound, the Papp at […], 2 µM in data set [4] was 12 ×10⁻⁶ cm/s. The logD in data set [5] (pH 7.4, logD) is 2.4.
For the compound `COc1cc(C)[nH]c(=O)c1CN1CCc2c(Cl)cc(C(OC)C3CCOC3)c(Cl)c2C1=O` (single isomer, unassigned; (+)), the IC50 came out at 4 nM in data set [1] and 9 nM in the data set on KARPAS-422 (karpas-422). In data set [2], the Ki is less than 0.1 nM. Besides, the microsomal CLint in the data set on Liver worked out at 60 µL/min/mg. Also, the solubility kinetic in data set [3] came to 433 µM (≈ 208 µg/mL). Further, in [4], the Papp at […], 2 µM stood at 7.2 ×10⁻⁶ cm/s. The compound further yielded a logD in data set [5] (pH 7.4, logD) of 2.5.
Regarding `Cc1cc(C)c(CN2CCc3c(Cl)cc(C(CO)C4CCOCC4)c(Cl)c3C2=O)c(=O)[nH]1` (single isomer, unassigned; (-)), the IC50 (in data set [1]; with KARPAS-422 (karpas-422)) was 11 nM each time. Further, the Ki in [2] was 0.15 nM. The compound also yielded a microsomal CLint in the data set with Liver of 41.5 µL/min/mg. The compound further gave a Kinetic_solubility in data set [3] of 540 µM. Also, the Papp at […], 2 µM in data set [4] was 2.9 ×10⁻⁶ cm/s. The same compound showed a logD in data set [5] (pH 7.4, logD) of 2.3.
`Cc1cc(C)c(CN2CCc3c(Cl)cc(-c4c(C)noc4C)c(Cl)c3C2=O)c(=O)[nH]1`: the IC50 is 17 nM in [1] and 23 nM in the data set on KARPAS-422 (Homo sapiens, KARPAS-422, 72 h). In [2], the inhibition constant Ki worked out at 1.15 nM. The microsomal CLint at 1 µM in data set [6] lay within 107 to 169 µL/min/mg. Moreover, the hepatocyte CLint in data set [8] is 75 µL/min/1e6 cells. In data set [3], the solubility kinetic was 93 to 95 µM (≈ 41.5 to 42.4 µg/mL). Also, in [7], the solubility thermodynamic was found to be 2 µg/mL (≈ 4.48 µM). In data set [4], the Papp at […], 2 µM was determined as 15.7 ×10⁻⁶ cm/s.
Consider `COC(c1cc(Cl)c2c(c1Cl)C(=O)N(Cc1c(C)cc(C)[nH]c1=O)CC2)C1CCN(C2COC2)CC1` (single isomer, unassigned; (+)), for which the IC50 in data set [1] came to 16 nM; in the data set with KARPAS-422 (karpas-422), 25 nM. The Ki in data set [2] came to 0.64 nM. The compound further gave a microsomal CLint in the data set on Liver of 72.7 µL/min/mg. Moreover, in data set [3], the solubility kinetic was 523 µM (≈ 280 µg/mL). In addition, the Papp at […], 2 µM in data set [4] was determined as 7 ×10⁻⁶ cm/s. This compound gave a logD in data set [5] (pH 7.4, logD) of 2.7.

(Values after ChEMBL document CHEMBL4024771, “Optimization of Orally Bioavailable Enhancer of Zeste Homolog 2 (EZH2) Inhibitors Using Ligand and Property-Based Design Strategies: Identification of Development Candidate …” (J Med Chem, 2018).)
